ChEMBL document CHEMBL1125910, “Design of a well-absorbed renin inhibitor” (J Med Chem, 1991)

Experiments:
Rattus norvegicus [1] = test: Upon intraduodenal administration in rats at a dose of 10 mg/kg, portal plasma levels calculated after 10 min.; assay type: functional, organism-based; parameters: dose 10 mg/kg
Outline: (§1)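 Anesthetized rats given 10 mg/kg intraduodenally. Blood sampled at 10 and 30 min from the portal vein and from the systemic circulation. Drug level in plasma measured by renin inhibition assay, reported in ng/mL as mean ± SE, n = 3 (some groups 5 or 6).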

Rattus norvegicus [2] = test: Upon intraduodenal administration in rats at a dose of 10 mg/kg, systemic plasma levels calculated after 30 min.; assay type: functional, organism-based; parameters: dose 10 mg/kg; outline: as §1
Rattus norvegicus [3] = test: Upon intraduodenal administration in rats at a dose of 10 mg/kg, portal plasma levels calculated after 30 min.; assay type: functional, organism-based; parameters: dose 10 mg/kg; outline: as §1
Cathepsin D (Bos taurus) [4] = biological target: T1, Cathepsin D (Bos taurus) (UniProt P80209); test: Inhibitory activity against cathepsin D in bovine at 1*10e-5 M concentration.
T1 sequence (whole entry): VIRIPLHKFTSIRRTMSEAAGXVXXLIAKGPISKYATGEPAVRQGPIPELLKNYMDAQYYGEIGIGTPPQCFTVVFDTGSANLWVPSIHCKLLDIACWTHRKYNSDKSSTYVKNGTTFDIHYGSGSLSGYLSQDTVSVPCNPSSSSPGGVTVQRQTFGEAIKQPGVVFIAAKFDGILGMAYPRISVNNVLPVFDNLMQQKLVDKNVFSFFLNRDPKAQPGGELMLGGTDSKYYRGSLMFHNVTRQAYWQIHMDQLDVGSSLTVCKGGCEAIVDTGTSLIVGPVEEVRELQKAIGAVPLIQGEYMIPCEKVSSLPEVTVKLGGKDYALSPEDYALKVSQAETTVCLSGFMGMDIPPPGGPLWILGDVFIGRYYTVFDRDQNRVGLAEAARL
Outline: (§2)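 Bovine or human cathepsin D, assayed at pH 3.0; percent inhibition recorded with inhibitor at 1 × 10^-5 M, and also at 1 × 10^-7 M.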

Pepsin A (Sus scrofa) = Pepsin A (Sus scrofa) (UniProt P00791); test: Inhibitory activity against pepsin in porcine at 1*10e-5 M concentration.; assay type: functional
Outline: (§3)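 Human or porcine pepsin, assayed at pH 2.0; percent inhibition recorded with inhibitor at 1 × 10^-5 M.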

Rattus norvegicus [5] = test: Upon intraduodenal administration in rats at a dose of 10 mg/kg, systemic plasma levels calculated after 10 min.; assay type: functional, organism-based; parameters: dose 10 mg/kg; outline: as §1
Renin [6] = biological target: T2, Renin (Homo sapiens, UniProt P00797); test: Compound was evaluated for the inhibitory concentration against human plasma renin at pH 7.4; assay type: cell-free
T2 sequence (P00797 whole entry): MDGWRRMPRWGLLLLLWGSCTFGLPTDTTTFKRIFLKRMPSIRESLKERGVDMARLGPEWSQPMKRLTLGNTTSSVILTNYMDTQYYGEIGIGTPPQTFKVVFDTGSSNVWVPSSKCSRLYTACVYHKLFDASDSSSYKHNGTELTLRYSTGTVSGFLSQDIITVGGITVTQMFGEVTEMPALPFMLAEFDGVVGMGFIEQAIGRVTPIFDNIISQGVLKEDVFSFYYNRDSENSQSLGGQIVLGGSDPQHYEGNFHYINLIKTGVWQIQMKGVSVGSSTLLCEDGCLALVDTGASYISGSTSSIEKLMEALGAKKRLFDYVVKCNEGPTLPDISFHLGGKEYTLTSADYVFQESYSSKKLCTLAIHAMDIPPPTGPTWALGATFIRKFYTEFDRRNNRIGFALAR
Outline: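 Renin inhibition assayed in human plasma, with plasma renin as the enzyme source, at pH 7.4. IC50 reported in nM.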

Renin [7] = biological target: T2, Renin; test: Compound was evaluated for the inhibitory concentration against purified human renal renin at pH 6.5
[8] = biological target: Cathepsin D (Homo sapiens) (UniProt P07339); test: Inhibitory activity against cathepsin D in human at 1*10e-7 M concentration.; outline: as §2
Cathepsin D (Bos taurus) [9] = biological target: T1, Cathepsin D (Bos taurus); test: Inhibitory activity against cathepsin D in bovine at 1*10e-7 M concentration.; outline: as §2
Pepsin A (Homo sapiens) = Pepsin A (Homo sapiens) (UniProt P0DJD9); test: Inhibitory activity against human pepsin at 1*10e-5 M; assay type: functional; outline: as §3
[10] = biological target: Cathepsin D (Homo sapiens) (UniProt P07339); test: Inhibitory activity against cathepsin D in human at 1*10e-5 M concentration.; outline: as §2

Sequence of Pepsin A (Sus scrofa) (P00791 60-385 limits assumed): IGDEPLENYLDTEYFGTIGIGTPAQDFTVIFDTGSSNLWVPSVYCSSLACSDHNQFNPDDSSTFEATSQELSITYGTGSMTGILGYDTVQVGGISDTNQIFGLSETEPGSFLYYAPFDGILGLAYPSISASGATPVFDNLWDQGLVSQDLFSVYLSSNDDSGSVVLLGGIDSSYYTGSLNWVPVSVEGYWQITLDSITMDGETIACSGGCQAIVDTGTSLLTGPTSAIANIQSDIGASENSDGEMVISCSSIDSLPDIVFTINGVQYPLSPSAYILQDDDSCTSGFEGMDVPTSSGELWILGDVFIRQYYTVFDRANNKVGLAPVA
Sequence of Cathepsin D (Homo sapiens) (P07339 65-162 limits assumed): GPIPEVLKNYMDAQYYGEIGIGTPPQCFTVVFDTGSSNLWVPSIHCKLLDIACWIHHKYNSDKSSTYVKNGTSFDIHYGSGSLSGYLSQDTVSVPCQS
Sequence of Cathepsin D (Homo sapiens) (P07339 169-412 limits assumed): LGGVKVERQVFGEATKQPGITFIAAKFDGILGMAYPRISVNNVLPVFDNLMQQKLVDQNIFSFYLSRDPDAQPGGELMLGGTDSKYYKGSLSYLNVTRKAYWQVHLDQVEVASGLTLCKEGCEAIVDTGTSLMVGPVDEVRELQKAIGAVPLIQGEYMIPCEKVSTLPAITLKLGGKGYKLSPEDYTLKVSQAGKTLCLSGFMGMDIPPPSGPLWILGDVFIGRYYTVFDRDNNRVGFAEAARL
Sequence of Pepsin A (Homo sapiens) (P0DJD9 63-388 limits assumed): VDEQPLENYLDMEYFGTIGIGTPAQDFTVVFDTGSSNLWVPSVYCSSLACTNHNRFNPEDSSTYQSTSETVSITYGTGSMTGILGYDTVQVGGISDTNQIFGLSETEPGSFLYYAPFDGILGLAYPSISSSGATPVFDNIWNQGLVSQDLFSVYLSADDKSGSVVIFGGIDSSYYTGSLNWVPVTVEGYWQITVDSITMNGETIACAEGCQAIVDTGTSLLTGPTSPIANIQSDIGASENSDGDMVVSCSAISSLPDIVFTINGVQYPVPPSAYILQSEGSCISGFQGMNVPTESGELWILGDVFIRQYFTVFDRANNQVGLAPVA

CCN1C[C@@H]([C@H](O)[C@H](CC2CCCCC2)NC(=O)[C@H](Cc2c[nH]cn2)NC(=O)[C@@H](CC(=O)N2CCOCC2)Cc2ccccc2)OC1=O
Plasma level (Rattus norvegicus [1]): 280 ng/mL
Plasma level (Rattus norvegicus [2]): 34 ng/mL
Plasma level (Rattus norvegicus [3]): 390 ng/mL
inhibition (Cathepsin D (Bos taurus) [4]): 2%
inhibition (Pepsin A (Sus scrofa)): 2%
Plasma level (Rattus norvegicus [5]): 55 ng/mL

CCN1C[C@@H]([C@H](O)[C@H](CC2CCCCC2)NC(=O)[C@H](Cc2cccs2)NC(=O)[C@@H](CC(=O)N2CCOCC2)Cc2ccccc2)OC1=O
IC50 (Renin [6]): 43 nM
IC50 (Renin [7]): 1.5 nM

CCN1C[C@@H]([C@H](O)[C@H](CC2CCCCC2)NC(=O)[C@H](Cc2cscn2)NC(=O)[C@@H](CC(=O)N2CCOCC2)Cc2ccccc2)OC1=O
IC50 (Renin [6]): 8.1 nM
Plasma level (Rattus norvegicus [1]): 1900 ng/mL
Plasma level (Rattus norvegicus [2]): 300 ng/mL
Plasma level (Rattus norvegicus [3]): 1100 ng/mL
inhibition (Cathepsin D (Bos taurus) [4]): 93%
inhibition [8]: 40%
inhibition (Cathepsin D (Bos taurus) [9]): 28%
inhibition (Pepsin A (Homo sapiens)): 26%
inhibition (Pepsin A (Sus scrofa)): 57%
IC50 (Renin [7]): 0.6 nM
inhibition [10]: 100%
Plasma level (Rattus norvegicus [5]): 320 ng/mL

CCN1C[C@@H]([C@H](O)[C@H](CC2CCCCC2)NC(=O)[C@H](Cc2cc[nH]n2)NC(=O)[C@@H](CC(=O)N2CCOCC2)Cc2ccccc2)OC1=O
IC50 (Renin [6]): 21 nM
Plasma level (Rattus norvegicus [1]): 28 ng/mL
Plasma level (Rattus norvegicus [2]): 7 ng/mL
Plasma level (Rattus norvegicus [3]): 58 ng/mL
IC50 (Renin [7]): 1.1 nM
Plasma level (Rattus norvegicus [5]): 6.7 ng/mL

CCN1C[C@@H]([C@H](O)[C@H](CC2CCCCC2)NC(=O)[C@H](Cc2cn(C)cn2)NC(=O)[C@@H](CC(=O)N2CCOCC2)Cc2ccccc2)OC1=O
IC50 (Renin [6]): 58 nM
IC50 (Renin [7]): 7.4 nM
